Reference: ChEMBL document CHEMBL5325455, “Daphnanes diterpenes from the latex of Hura crepitans L. and their PKCζ-dependent anti-proliferative activity on colorectal cancer cells” (Bioorg Med Chem, 2023)
pIC50: −log10 of the molar value. Activity calls are given as the source filed them. No cut-off for these calls is given here.

Experiments:
[1] = system: Colorectal epithelial cell; experiment: Cytostatic activity against human Colorectal epithelial cells isolated from left colon of patient with recurrent diverticulitis cultured as organoids at 1 ug/ml incubated for 48 hrs by CellTiter-Glo luminescence assay; format: functional, cell-based; conditions: dose 1.0 µg/ml
Method in brief: (§1)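 Primary colonic epithelial cells (3 control and 2 CRC patients) were expanded as organoids or spheroids in Matrigel with EGF/noggin/Wnt3a/R-spondin medium. Single cells were seeded at 2500/well and allowed 48 h to form colonoids, then exposed for 48 h at 0.01, 0.1 or 1 µg/mL, with 5FdU at 1 µg/mL as positive control. Viability was read by CellTiter-Glo luminescence versus DMSO or medium control.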

[2] = system: Colorectal epithelial cell; experiment: Cytostatic activity against human Colorectal epithelial cells isolated from left colon of patient with sigmoido-vaginal fistula for diverticulitis cultured as organoids at 1 ug/ml incubated for 48 hrs by CellTiter-Glo luminescence assay; format: functional, cell-based; conditions: dose 1.0 µg/ml; method in brief: as §1
[3] = system: Colorectal epithelial cell; experiment: Cytostatic activity against human Colorectal epithelial cells isolated from patient with well-differentiated colonic adenocarcinoma cultured as organoids at 1 ug/ml incubated for 48 hrs by CellTiter-Glo luminescence assay; format: functional, cell-based; conditions: dose 1.0 µg/ml; method in brief: as §1
[4] = system: Colorectal epithelial cell; experiment: Cytostatic activity against human Colorectal epithelial cells isolated from patient with well-differentiated colonic adenocarcinoma and undergone nine courses of chemotherapy cultured as organoids at 1 ug/ml incubated for 48 hrs by CellTiter-Glo luminescence assay; format: functional, cell-based; conditions: dose 1.0 µg/ml; method in brief: as §1
[5] = system: Colorectal epithelial cell; experiment: Cytostatic activity against human Colorectal epithelial cells isolated from patient with fistulized sigmoiditis cultured as organoids at 1 ug/ml incubated for 48 hrs by CellTiter-Glo luminescence assay; format: functional, cell-based; conditions: dose 1.0 µg/ml; method in brief: as §1
[6] = system: Caco-2; experiment: Cytotoxicity against human Caco-2 cells assessed as cell death; format: functional, cell-based
[7] = system: Caco-2; experiment: Cytostatic activity against human Caco-2 cells assessed as inhibition of cell growth at 1 ug/ml incubated for 48 hrs by MTS assay; format: functional, cell-based; conditions: dose 1.0 µg/ml
Method in brief: (§2)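 Caco-2 cells were seeded at 40 000/well 48 h before dosing. Compound was diluted from a 10 mg/mL DMSO stock into medium (0.125, 0.5 or 1 µg/mL final; DMSO ≤0.01%) and added in triplicate for 48 h. Viability was read by MTS absorbance at 490 nm and expressed relative to the DMSO control.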

[8] = system: Zika virus; experiment: Antiviral activity against ZIKV expressing GFP reporter gene measured 24 hrs post infection; format: functional, organism-based
Method in brief: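 Cells in 96-well plates were exposed to serial concentrations starting at 50 µg/mL and infected with GFP-reporter Zika virus at MOI 1. At 24 h post-infection, cells were fixed in 3.7% PFA and GFP-positive cells were counted by flow cytometry.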

[9] = system: SARS-CoV-2; experiment: Antiviral activity against SARS-CoV-2 assessed as reduction in progeny production measured 24 hrs post infection by PFU assay; format: functional, organism-based; conditions: Severe acute respiratory syndrome coronavirus 2, 24 h
[10] = system: Caco-2; experiment: Cytostatic activity against human Caco-2 cells assessed as inhibition of cell growth at 1 ug/ml incubated for 48 hrs by MTS assay relative to control; format: functional; method in brief: as §2
[11] = system: Caco-2; experiment: Upregulation of PKCdelta protein expression in human Caco-2 cells at 1 ug/ml incubated for 48 hrs by Western blot analysis; format: functional, cell-based; conditions: dose 1.0 µg/ml
Method in brief: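 Caco-2 cells, 0.25 × 10^6 per well, seeded 48 h before treatment; DMSO vehicle control. Optional 15 min pretreatment with 0.2 µM Gö6976. Cells lysed on ice after 48 h in pH 7.4 Tris/NaCl/Triton/EDTA buffer with protease and phosphatase inhibitors. 30 µg protein run on 4–15% SDS-PAGE, blotted to nitrocellulose, ECL detection. pSer664 and total PKCδ probed, ratio quantified, actin as loading control; one experiment.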

O=c1[nH]c(=O)n([C@H]2C[C@H](O)[C@@H](CO)O2)cc1F
Activity [1]: inactive
Activity [2]: inactive
Activity [3]: inactive
Activity [4]: inactive
Activity [5]: inactive

C=C(C)[C@]1(O)C[C@@H](C)[C@]2(O)[C@H]([C@H]1O)[C@@H]1O[C@]1(COC(=O)CCCCCCCCCC(C)/C=C/CCCCC)[C@@H](O)[C@]1(O)C(=O)C(C)=C[C@H]12 (stereo not given in full)
Activity [6]: inactive
Activity [7]: inactive
pIC50 [8]: < 4.30
pIC50 [9]: 4.47

C=C(C)[C@]12C[C@@H](C)[C@@]34O[C@](/C=C/[C@H](O)[C@@H](O)CCCCCCCCC)(O[C@@H]1[C@@H]3[C@@H]1O[C@]1(CO)[C@@H](O)[C@]1(O)C(=O)C(C)=C[C@H]14)O2
Activity [6]: inactive
Activity [7]: Active

C=C(C)[C@]12C[C@@H](C)[C@@]34O[C@](/C=C/C=C\C(=O)CCCCCCCC)(O[C@@H]1[C@@H]3[C@@H]1O[C@]1(CO)[C@@H](O)[C@]1(O)C(=O)C(C)=C[C@H]14)O2
Activity [6]: inactive
inhibition at 1 µg/mL [10]: ~25%

C=C(C)[C@]12C[C@@H](C)[C@@]34O[C@](/C=C/C=C/[C@H](O)CCCCCCCC)(O[C@@H]1[C@@H]3[C@@H]1O[C@]1(CO)[C@@H](O)[C@]1(O)C(=O)C(C)=C[C@H]14)O2
Activity [6]: inactive
inhibition at 1 µg/mL [10]: ~25%

Cn1c2ccccc2c2c3c(c4c5ccccc5n(CCC#N)c4c21)CNC3=O
Activity [11]: Active

C=C(C)[C@]12C[C@@H](C)[C@@]34O[C@](/C=C/C=C/C(=O)CCCCCCCC)(O[C@@H]1[C@@H]3[C@@H]1O[C@]1(CO)[C@@H](O)[C@]1(O)C(=O)C(C)=C[C@H]14)O2
Activity [6]: inactive
pIC50 [8]: < 4.30
pIC50 [9]: 4.30
inhibition at 1 µg/mL [10]: ~25%
